Measured values taken from PMC2889768 (Diabetes, 2010).
Read-outs that look alike come from different tables or passages of the source. Values belong to the molecule of their own block, whether it stands above or below them.

Tests used:
[1] = molecular target: NCX1.1 (Homo sapiens, UniProt P32418); test: excised inside-out patch-clamp, recombinant forward-mode; type: biochemical
[2] = molecular target: NCX1.3 (Homo sapiens, UniProt P32418); test: excised inside-out patch-clamp, recombinant forward-mode; type: biochemical
How it was run: (§1)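 Excised inside-out patches at 22 ± 1°C from tsA201 cells 24–72 h after calcium-phosphate cotransfection with human NCX1 splice-variant cDNA plus GFP. Patch held at 0 mV. Forward-mode current elicited by raising Ca2+c […]. Peak is the maximal current after activation, late current is at 1 min, total current is the AUC. Concentration-response fitted with the Hill equation. DMSO 0.1% final.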

[3] = molecular target: NCX1.7 (Homo sapiens, UniProt P32418); test: as above; type: biochemical
How it was run: as §1

[4] = molecular target: NCX1.11 (Homo sapiens, UniProt P32418, INS637ALLLNEL); test: as above; type: biochemical; conditions: 5 μmol/l; n = 8
How it was run: as §1

[5] = molecular target: NCX1.4 (Rattus norvegicus, UniProt Q01728); test: excised inside-out patch-clamp, recombinant forward-mode; type: biochemical; conditions: 5 μmol/l; exon B replaced with A in rat NCX1.3
[6] = system: β-cell L-type calcium channels; type: cell-based, mouse; conditions: 1 μmol/l; n = 7
[7] = system: β-cell L-type calcium channels; type: cell-based, human; conditions: 1 μmol/l
[8] = system: mouse islets; test: Fura-2 calcium imaging of mouse islets; type: cell-based
[9] = system: mouse β-cells; test: membrane capacitance, depolarization-induced exocytosis in mouse β-cells; type: cell-based; conditions: 1 μmol/l; train of 10 depolarizations; n = 6; control 36.04 ± 4.87
How it was run: (§2)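 Islets dispersed 2 h post-isolation with 0.0025% trypsin in Ca2+-free buffer and plated on poly-D-lysine coverslips. Mouse cells cultured in medium 199, human cells in DMEM, both with 5.6 mmol/l glucose. Cells exposed to 1 μmol/l test compound for at least 5 min. Exocytosis elicited by 10 × 500-ms depolarisations (1 Hz) from −70 to 0 mV. Total is the summed capacitance increase, normalised as fF/pF. β- and α-cells identified post hoc by insulin or glucagon immunostaining.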

[10] = system: human β-cells; test: membrane capacitance, depolarization-induced exocytosis in human β-cells; type: cell-based; conditions: 1 μmol/l; train of 10 depolarizations; n = 4; control 13.01 ± 5.64
How it was run: as §2

[11] = system: mouse α-cells; test: membrane capacitance, depolarization-induced exocytosis in mouse α-cells; type: cell-based; conditions: 1 μmol/l
How it was run: as §2

[12] = system: β-cells; test: membrane capacitance, calcium infusion experiments; type: cell-based; conditions: 1 μmol/l; infusion of 200 nmol/l free Ca2+
How it was run: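 Whole-cell capacitance in dispersed islet cells with pipette Ca2+ buffered to 200 nmol/l free with EGTA, so Ca2+ is infused directly. Recorded with or without 1 μmol/l test compound, applied for at least 5 min. β-cells identified post hoc by insulin immunostaining.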

[13] = system: mouse islets; test: glucose-stimulated insulin secretion, mouse islet perifusion; type: cell-based; conditions: 1 μmol/l
How it was run: (§3)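 Islets (BALB/c mouse, or human from three donors) preincubated 2 h at 37°C in low-glucose KRB (2.8 mmol/l glucose, 24 NaHCO3, 0.5% BSA, pH 7.4) ± 1 μmol/l test compound, with a solution change at 1 h. Groups of 25 islets perifused at 0.25 ml/min and 37°C: 10 min at 2.8 mmol/l, then 40 min at 11.1 mmol/l glucose. Fractions every 2 min; insulin by ELISA, as ng/ml per 25 islets or 11.1/2.8 fold change.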

[14] = system: human islets; test: glucose-stimulated insulin secretion, human islet perifusion; type: cell-based; conditions: 1 μmol/l
How it was run: as §3

[15] = intraperitoneal glucose tolerance tests in mice; type: in vivo; conditions: preliminary, data not shown
[16] = system: cardiac L-type calcium channel; conditions: read-out: IC50s, cardiac L-type calcium channel; cited from earlier work

inhibition of total FM NCX1.1 activity ([1]; 5 μmol/l): failed to inhibit
IC50 ([1]; read-out: IC50, inhibition of total FM NCX1.1 activity, cardiac splice variant, total current (AUC), tsA201 cells): 43 µM
inhibition of recombinant β-cell NCX1.3 FM current ([2]; 1 μmol/l): ~25%
reduction in total FM NCX1.3 activity ([2]; 5 μmol/l, n = 10): 69.45 ± 3.12%
IC50 ([2]; read-out: IC50, FM late current NCX1.3, late current, 1 min postactivation): 2.15 ± 0.26 µM
IC50 ([2]; read-out: IC50, FM peak current NCX1.3, peak current): 5.59 ± 0.28 µM
inhibition of recombinant β-cell NCX1.7 FM current ([3]; 1 μmol/l): ~25%
reduction in total FM NCX1.7 activity ([3]; 5 μmol/l, n = 10): 65.57 ± 3.20%
IC50 ([3]; read-out: IC50, FM late current NCX1.7, late current, 1 min postactivation): 1.72 ± 0.09 µM
IC50 ([3]; read-out: IC50, FM peak current NCX1.7, peak current): 4.71 ± 0.15 µM
reduction in total current, FM NCX1.11 [4]: 64.3 ± 2.92%
Structure (SMILES): N=C(N)SCCc1ccc(OCc2ccc([N+](=O)[O-])cc2)cc1 [KB-R7943]
FM KB-R7943 sensitivity of NCX1.4 [5]: dramatically decreased FM KB-R7943 sensitivity
reduction in total Ba2+ current, mouse β-cells [6]: 32.66 ± 3.74%
reduction in total Ba2+ current, human β-cells [7]: 29.54 ± 3.18%
rate of calcium clearance after removal of the tolbutamide/KCl challenge ([8]; 1 μmol/l): significantly slowed
increase in Ca2+c when added concurrently with tolbutamide ([8]; 1 μmol/l KB-R7943 + 20 μmol/l tolbutamide, 2.8 mmol/l glucose, n = 9): 19.95 ± 6.92%
effect on Ca2+c levels when applied alone ([8]; 1 μmol/l, 2.8 mmol/l glucose): failed to significantly increase
increase to the peak Ca2+c response ([8]; 1 μmol/l, 11.1 mmol/l glucose challenge): 83.44 ± 18.27%
increase of average Ca2+c (AUC) ([8]; 1 μmol/l, 11.1 mmol/l glucose challenge, n = 9): 79.98 ± 8.73%
effect on Ca2+c levels in the presence of KCl ([8]; 1 μmol/l, 15 mmol/l KCl): significantly increases
change in total capacitance, mouse β-cells [9]: 118.22 ± 33.48 fF/pF
total change in capacitance, human β-cells [10]: 100.20 ± 28.82 fF/pF
depolarization-induced capacitance response, mouse α-cells [11]: did not significantly alter
rate at which the capacitance increased, presence vs absence of KB-R7943 [12]: not significantly different
insulin secretion, mouse islets ([13]; 2.8 mmol/l glucose): without effect
first- and second-phase insulin secretion, mouse islets ([13]; 11.1 mmol/l glucose): significantly enhanced
insulin secretion, human islets ([14]; 2.8 mmol/l glucose): without effect
first- and second-phase insulin secretion, human islets ([14]; 11.1 mmol/l glucose): significantly enhanced
blood glucose in intraperitoneal glucose tolerance test [15]: only showed a trend toward KB-R7943 lowering blood glucose
IC50 [16]: 3 to 7 µM

Structure (SMILES): CCCCNC(=O)NS(=O)(=O)c1ccc(C)cc1 [tolbutamide, Tolbutamide]
increase in the 340/380 nm ratio (Ca2+c) ([8]; 20 μmol/l tolbutamide, 2.8 mmol/l glucose, n = 9): 0.45 ± 0.04
decrease of elevation in Ca2+c upon a second tolbutamide challenge ([8]; 20 μmol/l tolbutamide, 2.8 mmol/l glucose, n = 11): 21.87 ± 4.58%
